TMEM16A inh: mouse TMEM16A channel inhibition, primary screen; Q8BHY3; HEK293 TMEM16A/YFP iodide influx fluorescence, ionomycin; normalized B-score (activity score, 25-100; higher = stronger inhibition) at 10 µM; 310,000 compounds, 1.2% hits;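 active = ratio plate-corrected score three or more library SD toward inhibition, starting fluorescence score within five deviations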;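 note: score derived from kinetic fluorescence span divided by baseline fluorescence per well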
ANO1 activ: activators or potentiators of mouse TMEM16A chloride channel; Q8BHY3; HEK293 TMEM16A/YFP-H148Q/I152L, iodide quench fluorescence; stronger effect = lower value; B-score at 10 µM; 340,000 compounds, 0.3% hits;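 active = fluorescence-ratio B-score plate-corrected deviation score at least 3 library SD below zero, with starting fluorescence score within 5 deviations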;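 note: channel opened by trigger with iodide after compound preincubation; score built on the fluorescence ratio of max minus min over baseline; more negative score means more quench and so TMEM16A activation or potentiation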
CRFR2-BP antag: antagonists of CRF-binding protein/CRF-R2 receptor complex; HEK293 CRF-R2/CRF-BP, CRF-induced calcium fluorescence; 350,000 compounds, 0.59% hits; inhibition, % at 11.8 µM;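 active = inhibition of the ligand-induced calcium signal above about 50% at the single tested concentration, limit read from the data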
CRFR2-BP ag: agonists of human CRF-binding protein/CRF-R2 receptor complex; HEK293 CRF-R2/CRF-BP, calcium dye fluorescence (FLIPR); percent of saturating CRF peptide response; activation, % at 13.2 µM; 350,000 compounds, 0.46% hits; AID 588473;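 active = activation of at least 50%, plus an integration ratio under a set limit after plate pattern correction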
TAAR1 antagonist: human TAAR1 antagonism; CHO RD-HGA16 TAAR1, Fluo-8 calcium fluorescence, antagonist; 360,000 compounds, 1.5% hits; Q96RJ0; inhibition, % at 3 µM;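 active = inhibition above a per-plate cutoff, the mean inhibition of test compounds on that plate plus 3 SD, cut at about 49% in these data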
Target sequence (Q96RJ0 whole entry, looked up): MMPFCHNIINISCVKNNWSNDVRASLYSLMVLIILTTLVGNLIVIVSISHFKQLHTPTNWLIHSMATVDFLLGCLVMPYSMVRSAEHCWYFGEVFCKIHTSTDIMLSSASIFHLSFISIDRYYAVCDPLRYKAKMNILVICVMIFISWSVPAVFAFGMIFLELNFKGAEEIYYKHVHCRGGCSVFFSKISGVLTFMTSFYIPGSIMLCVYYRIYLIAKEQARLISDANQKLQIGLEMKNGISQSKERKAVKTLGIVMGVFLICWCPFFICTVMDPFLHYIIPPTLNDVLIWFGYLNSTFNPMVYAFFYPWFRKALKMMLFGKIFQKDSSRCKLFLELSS
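Test system: hTAAR1-expressing CHO RD-HGA16 cells, Gα16-coupled; Probe or stimulus: EC80 β-phenethylamine stimulus; Compound dosing: single nominal final test compound concentration of 3 µM; Timing: 140 s kinetic read after compound, 140 s after agonist; Signal: Fluo-8 calcium-sensitive fluorescence; Measure: % inhibition of agonist calcium response; Controls: DMSO and EC80 PEA controls.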
TAAR1 agonist: agonists of human TAAR1; activation, % at 3 µM; Q96RJ0; 360,000 compounds, 0.99% hits; AID 624467; CHO RD-HGA16 TAAR1, Fluo-8 calcium fluorescence; vehicle wells 0%, saturating PEA agonist 100%;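 active = activation above the mean activation of all test compounds in the run plus 3 SD, cut at about 38% in these data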
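System: CHO-derived RD-HGA16 cells with stable Gα16 and human TAAR1. Times: 17-24 h plating, Fluo-8 75 min 37 °C, 30 min RT. Measured by: calcium-sensitive Fluo-8 signal, excitation 470-495, emission 515-575 nm. Read-out basis: % activation relative to PEA EC100 response. Control set: DMSO and PEA EC100. Repeats: no replicates (n 1).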
TMEM16A reconf: reconfirmed blocker of mouse TMEM16A calcium-activated chloride channel; shares compounds with TMEM16A inh; HEK293 TMEM16A/YFP-H148Q, iodide quench fluorescence; ionomycin added to raise cell calcium; inhibition, % at 10 µM; 2,300 compounds, 39% hits; AID 652189;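 active = mean duplicate percent inhibition, scaled so buffer wells are 0 and the reference blocker 100, over three buffer SD above buffer mean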
HEK293 Ca mobil: calcium mobilization counter-screen hit for TMEM16A inhibitor series; calcium response (% of ionomycin), % at 10 µM; 2,300 compounds, 2% hits; shares compounds with TMEM16A inh; TMEM16A/YFP HEK293, Fluo4 calcium mobilization; AID 652231;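 active = duplicate-averaged calcium signal over 20% of the ionomycin maximum, relative to buffer baseline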;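 note: each well's signal is peak minus trough fluorescence divided by its pre-addition baseline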
Parental YFP cnt: parental YFP-HEK293 iodide quench counter-screen activity. shares compounds with TMEM16A inh. ionomycin. YFP ratio F(max-min)/F0 at 10 µM. 2,300 tested, under 10 active. AID 652233;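 active = yellow fluorescent protein signal ratio exceeding the buffer control mean by over 5 SD of those controls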;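 note: ratio is mean of duplicate wells from kinetic YFP trace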
ClC-1 rat inh: selectivity of TMEM16A inhibitors: inhibition of rat ClC-1 chloride channel | shares compounds with TMEM16A inh | CHO ClC-1-YFP, iodide influx fluorescence quench; iodide control reads 0, buffer control 100 | ratio percent, % at 10 µM | 2,300 tested, under 10 active | AID 652236;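 active = duplicate-mean ratio percent above the mean of iodide-only control wells, which defines zero, plus 5 of their SD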;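 note: higher percent means stronger block of ClC-1 iodide influx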
Numbers stand for hits; - = inactive; . = no result given. Compounds with a hit are over-represented: about 3.9% of the library has one in this group of screens.

SMILES	TMEM16A inh	ANO1 activ	CRFR2-BP antag	CRFR2-BP ag	TAAR1 antagonist	TAAR1 agonist	TMEM16A reconf	HEK293 Ca mobil	Parental YFP cnt	ClC-1 rat inh
Cc1cc(Cl)c(S(=O)(=O)N2CCN(c3ccccn3)CC2)cc1OCC(=O)NC1CCCCC1	100	-	-	-	-	-	-	-	-	-
Cc1ccccc1C(=O)N1CCN(c2ccc(NC(=O)c3cccc(OC(C)C)c3)cc2)CC1	-	-	-	-	-	-	.	.	.	.
COc1ccc(COC(=O)c2ccc(Cl)c(S(=O)(=O)N3CC(C)OC(C)C3)c2)cc1 (stereo not given)	25	-	-	-	-	-	16%	-	-	-
Cc1nn(C)c(C)c1CN(Cc1nc(CCC(C)C)no1)C(C)C	25	-	-	-	-	-	-	-	-	-
Cc1nc2ccccc2c2oc(C(=O)NCc3ccccn3)cc12	25	-	-	-	-	-	-	-	-	-
COC(=O)C1=C(C)N(CCCC(=O)O)C(=O)NC1c1ccc(-c2ccccc2)cc1 (stereo not given)	100	-	-	-	-	-	-	-	-	-
Cn1c(=O)c(C(=O)NNC(=O)c2ccc(Br)cc2)c(O)c2ccccc21	-	-	-	-	-	-	.	.	.	.
CCOc1ccccc1CN1CCNC(=O)C1CC(=O)NCc1ccccn1 (stereo not given)	-	-	-	-	-	-	.	.	.	.
O=C(Nc1ccc(Cl)c(Cl)c1)Nc1ccccc1O	100	-	-	-	-	-	22%	-	-	-
Clc1ccc(SCCOCCN2CCCCC2)cc1	-	-	-	-	-	-	.	.	.	.
CCNC(=O)C1CCCN(C(=O)C(c2ccccc2)c2ccccc2)CC1 (stereo not given)	.	.	.	.	-	-	.	.	.	.
Cc1cc2n(n1)C(c1cn(-c3ccccc3)nc1C)Nc1c(C)cccc1-2 (stereo not given)	-	-	-	-	-	-	-	-	-	-
Cc1ccccc1CSCC(=O)NC(=O)NCc1ccco1	-	-	-	-	-	-	.	.	.	.
Cc1cccc(CC(=O)Nc2ccc(C(=O)N3CCOCC3)cc2)c1	-	-	-	-	-	-	.	.	.	.
CCOc1ccccc1NC(=O)COC(=O)c1c[nH]c2ccccc12	.	-	-	-	-	-	.	.	.	.
COc1ccc(CNCCC(c2ccc(OC(C)C)cc2)c2ccccc2OC)cc1 (stereo not given)	-	-	-	-	-	-	.	.	.	.
COc1ccc(C(CNC(=O)c2ccc(S(=O)(=O)N3CC(C)CC(C)C3)cc2)N(C)C)cc1 (stereo not given)	.	-	-	-	-	-	.	.	.	.
CC1C(=O)N2CCCc3cc(S(=O)(=O)N(C)c4ccccc4)cc1c32 (stereo not given)	-	-	-	-	-	-	.	.	.	.
Cc1onc(-c2c(Cl)cccc2Cl)c1C(=O)Nc1ccc2c(c1)OCCO2	100	-	-	-	-	-	-	-	-	-
Cc1ccc(S(=O)(=O)c2cc3ccccc3oc2=O)cc1	-	-	-	-	-	-	.	.	.	.
ONC(=Nc1ccccc1)c1ccc(Cl)cc1	-	-	-	-	-	-	.	.	.	.
CCN(CC)CC(=O)Nc1nc(-c2ccc(Cl)cc2)cs1	100	-	-	-	-	-	-	-	-	-
CCCSc1nc(C)cc(C)c1S(=O)(=O)c1ccccc1C	100	-	-	-	-	-	-	-	-	-
CCOC(=O)Cn1ccc(NC(=O)COc2ccc(F)cc2)n1	-	-	-	-	-	-	.	.	.	.
COCCNC(=S)N/N=C/c1c2ccccc2cc2ccccc12	-	-	-	-	-	-	30%	-	-	-
SMILES	TMEM16A inh	ANO1 activ	CRFR2-BP antag	CRFR2-BP ag	TAAR1 antagonist	TAAR1 agonist	TMEM16A reconf	HEK293 Ca mobil	Parental YFP cnt	ClC-1 rat inh
CC(C)CCc1noc(CN(C)CCC2CCOCC2)n1	-	-	-	-	-	-	.	.	.	.
c1ccc(CCNc2ncnc3ccccc23)cc1	25	-	-	-	-	-	-	-	-	-
Cc1ccc(CNC(=O)Cn2cnc(S(=O)(=O)N3CCC(C)CC3)c2)o1	-	-	-	-	-	-	.	.	.	.
N#C/C(=C(/O)COc1ccccc1)c1nc2ccccc2s1	-	-	-	-	-	-	.	.	.	.
O=C1C[C@@H]2c3c(cccc3CN1Cc1ccc(F)cc1)C[C@@H](O)[C@H]2O	.	-	-	-	-	-	.	.	.	.
CCOc1ccc(C(=O)C(C)OC(=O)C2CCN(c3ccc(C(F)(F)F)cn3)CC2)cc1 (stereo not given)	25	-	-	-	-	-	-	-	-	-
Oc1ccccc1Cc1c(O)ccc2ccccc12	25	-	-	-	-	-	38%	-	-	-
O=C(NCc1cccs1)c1cccc2c(-c3ccc(F)c(F)c3)coc12	.	.	.	.	-	-	.	.	.	.
O=S(=O)(NCc1nnnn1-c1ccc(F)cc1)c1ccc(F)cc1	.	.	-	-	-	-	.	.	.	.
CCC(C)N(C(=O)c1csnn1)C(C(=O)NC(C)(C)C)c1ccccc1 (stereo not given)	-	.	-	-	-	-	-	-	-	-
COc1ccccc1N1CCN(C(=O)c2oc3ccccc3c2C)CC1	.	-	-	-	-	-	.	.	.	.
CC(=O)c1cccc(NS(=O)(=O)c2ccc(N/C=C\C(=O)c3ccc(F)cc3)cc2)c1	100	-	-	-	70	-	32%	-	-	-

Assay outcomes (PubChem)
